CSC inhib – cancer stem cell inhibition; inhibition, % at 7.5 µM; actives 1.1% (n = 300,000); cancer stem cell-like cells viability, luminescence; in the data active means inhibition above about 75%; inconclusive means no clear call, values can overlap the other calls; tested in HMLE shEcad cells
L major viab – Leishmania major promastigote growth inhibition | Leishmania major promastigotes, resazurin fluorescence viability | inhibition, % at 10 µM | actives 9% (n = 200,000); in the data active means inhibition above about 50%;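 further: promastigotes grown with compound for 44 hours at 28 °C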
SKKanGAS inh – SKKanGAS growth inhibition; S. pyogenes SKKanGAS, kanamycin growth, BacTiter-Glo, 6 h; inhibition, % at 7.5 µM; actives 1.3% (n = 300,000); AID 1662;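 active means mean replicate score, as percent of positive control median, at least 50; inconclusive means mean below 50 but one replicate at or above 50; inactive means mean and every replicate below 50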;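 further: strain carries kanamycin resistance gene driven by streptokinase promoter and grows in 40 µg/ml kanamycin; loss of luminescence reflects streptokinase promoter inhibition or plain growth inhibition; 0% = median of DMSO wells and 100% = positive control at its reference dose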
Mdm2 MdmX PPI – inhibitors of human Mdm2/MdmX interaction; SaOS-2 split-luciferase Mdm2/MdmX complementation, luminescence; inhibition, % at 8 µM; actives 3% (n = 330,000); AID 485346;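 active means inhibition of at least 50% at 8 µM in the primary screen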
Beta apoptosis – beta cell apoptosis inhibition; AID 435005; actives 0.8% (n = 300,000); INS-1E cytokine-induced death, ATP luminescence, 48 h; percent of positive-control rescue, neutral wells zero; protection from apoptosis, % (no concentration beside the values);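 active means Every replicate reaches about 75%, or at least half do and their mean reaches it too, limit read from the data; inconclusive means At least half of replicates reach the limit but their mean does not; inactive means Under half of replicates reach the limit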;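 further: 0% = cytokine-treated negative control wells and 100% = positive control rescue; higher means more ATP so stronger rescue from cytokine killing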
T cruzi inh – T. cruzi replication inhibition; T. cruzi beta-gal in NIH3T3, luminescence, 90 h; actives 1.4% (n = 300,000); AID 1885; inhibition, % (test concentration not listed);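 active means mean inhibition across valid replicates above about 55%, limit read from the data; inconclusive means mean below that limit but half or more replicates reach it; inactive means mean below it, under half of replicates reach it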;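 further: signal also drops with host cell toxicity which is not excluded here; 0% = plate median of DMSO wells and 100% = zero luminescence signal; higher percent means less beta-gal luminescence so fewer parasites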
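System: NIH/3T3 fibroblasts plus reporter T. cruzi. Medium: DMEM plus 2% FBS. Probe or stimulus: 5000 reporter trypomastigotes per well. Compound: single 50 nL compound addition per well in DMSO. Incubation: co-culture of at least 90 h after 3 h attachment. Detection: GalScreen β-gal luminescence, detergent lysis, 60 min. Evaluation: parasite load inhibition, %.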
Mdm2-MdmX conf – confirmation of human Mdm2/MdmX interaction inhibitors; Mdm2-MdmX binding, luminescent assay; shares compounds with Mdm2 MdmX PPI; inhibition, % at 8 µM; actives 55% (n = 10,000); in the data active means inhibition above about 40%
Full FLuc ctr – counter-screen for Mdm2/MdmX inhibitors: full-length luciferase. shares compounds with Mdm2 MdmX PPI. SaOS-2 full-length luciferase counterscreen, luminescence. inhibition, % at 8 µM. actives 77% (n = 6,200). AID 504607;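 active means mean inhibition at 8 µM reaching about 37%, which flags the compound as non-specific, limit read from the data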;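 further: p53-null SaOS-2 cells with luciferase driven by a doxycycline-inducible promoter; compound on cells about two nights before reading with doxycycline added after day one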
Numbers without * were called inactive; ? = inconclusive; . = not tested or not shown. Only some compounds are listed: those with a hit (about 9.4% of all), similar ones and a draw of the others.

SMILES	CSC inhib	L major viab	SKKanGAS inh	Mdm2 MdmX PPI	Beta apoptosis	T cruzi inh	Mdm2-MdmX conf	Full FLuc ctr
COc1ccccc1N1CCN(C(=O)COc2ccc(Cl)cc2Br)CC1	.	3	10	57*	-6	18	38	60*
Cc1cc(C)cc(OCC(=O)OCc2cc([N+](=O)[O-])cc3c2OCOC3)c1	.	.	.	8	2	.	.	.
CC(=O)Nc1c(C)ccc(S(N)(=O)=O)c1C	12	-7	-11	-12	-3	-11	.	.
Cc1ccc(C(=O)O)cc1N=Cc1cc(Br)cc(Br)c1O	6	18	7	.	-2	6	.	.
COC(=O)c1c(NC(=O)CC2SC(N)=NC2=O)sc2c1CCC(C)C2 (centres undefined)	10	12	5	21	-9	12	.	.
CCc1nn(CC(=O)Nc2ccc(Br)c(C)c2)c(=N)s1	-3	7	-1	11	-5	-3	.	.
CCN(Cc1ccccc1)S(=O)(=O)c1ccc(C(=O)N(CCCN(C)C)c2nc3c(F)cccc3s2)cc1	2	.	4	17	0	31	.	.
Oc1[nH]c2ccc(Br)cc2c1N=NC(=S)Nc1ccc(F)cc1	82*	.	109*	71*	29	59*	70*	43*
CCC(=O)c1ccc(OCC(=O)OCC(=O)NCCCc2ccccc2)cc1	-11	.	-21	16	1	2	.	.
C=C1C(=O)C=C2CN(C(=O)c3ccccc3)[C@@](Cc3ccc(F)cc3)(C(=O)OC)[C@@H]12	-2	100*	-9	100*	113*	50	100*	1
Cc1ccc(NC(=O)c2cc(-c3cccs3)nc3ccccc23)nc1	19	.	0	22	4	-6	.	.
CCC1(CC)NC(=O)N(CC(=O)Nc2ccc(C)cc2C)C1=O	-20	.	.	18	-1	.	.	.
COc1ccc(OC)c(NC(=O)CN(Cc2ccc(F)cc2)C2CCCCC2)c1	23	.	12	52*	100*	23	23	.
CCOC(=O)C(=CNc1nc(-c2ccccc2)c(C(=O)Nc2ccc(-c3ccccc3)cc2)s1)C(=O)OCC	6	.	-3	71*	.	-11	15	.
CC(OC(=O)c1cc2sccc2n1C)C(=O)NCc1cccs1 (centres undefined)	-1	-1	1	3	-3	5	.	.
Cn1nc(C(=O)Nc2ccc3c(c2)OCCO3)c2ccccc2c1=O	.	.	.	12	8	.	.	.
Cc1cc(N2CCN(C)CC2)nc2ccc(NC(=S)N3CCN(c4cccc(Cl)c4)CC3)cc12	34	50	-2	33	42	50	.	.
CC(C)CC(C(=O)O)N1C(=O)C2C3CC(C2C1=O)C1C(c2ccccc2)c2sc(=O)[nH]c2SC31 (centres undefined)	5	-2	4	22	-13	-12	.	.
O=c1cc(-c2ccccc2)[nH]n1-c1nc2ccccc2[nH]1	112*	10	14	95*	34	-17	25	.
Cc1sc2ncnc(NCc3cccs3)c2c1C	-11	38	1	52*	101*	-4	28	.
O=C(Nc1ccc([N+](=O)[O-])cc1)Nc1ccon1	.	.	-2	66*	33	-9	67*	73*
CC(=O)N1c2ccc(C)cc2C(c2ccccc2)CC1C (centres undefined)	9	.	1	74*	-7	16	35	71*
CC[C@@]1(c2ccccc2OC)ON(c2ccccc2C(F)(F)F)C1=O	57	.	.	89*	-16	.	80*	51*
O=C(CC1C[C@H](C(=O)N2CCCCC2)[C@@]2(CCc3ccccc3)c3[nH]c4ccccc4c3CCN2C1=O)NCc1ccco1 (some centres undefined)	.	.	.	52*	14	.	18	.
O=C(/C=C/c1ccc([N+](=O)[O-])cc1)NCc1ccccn1	7	12	2	1	3	-13	.	.
SMILES	CSC inhib	L major viab	SKKanGAS inh	Mdm2 MdmX PPI	Beta apoptosis	T cruzi inh	Mdm2-MdmX conf	Full FLuc ctr
CCCCn1nc(C(=O)Nc2ccc3c(c2)OCCO3)c2ccccc2c1=O	.	.	.	58*	16	.	38	.
CC[C@H]1CN2CCc3cc(OC)c(OC)cc3C2C[C@@H]1C[C@H]1NCCc2cc(OC)c(OC)cc21 (some centres undefined)	.	.	.	97*	.	.	99*	51*
CC(NCc1ccc(OCc2ccc(Cl)cc2)cc1)C(O)c1ccccc1 (centres undefined)	102*	100*	14	100*	35	45	60*	52*
CC1=CC(C)(C)N(S(=O)(=O)c2ccc(C)cc2)c2cc(C)ccc21	66	99*	2	54*	51	10	69*	122*
COc1ccc(/C=C2/Sc3ccc(C(=O)NCCN4CCCCCC4)cc3NC2=O)cc1	-12	.	27	100*	.	32	88*	6
CCCCC(CC(O)COCCC)c1n[nH]c(=S)n1-c1ccccc1 (centres undefined)	1	0	-9	-12	0	20	.	.
CCn1c(C)cc(C(=O)CSc2nnc(-c3ccco3)o2)c1C	.	.	.	26	-5	.	.	.
C=CCn1c(N)c(C(=O)Nc2ccc(C)c(C)c2)c2nc3ccccc3nc21	19	-3	16	-61	.	17	.	.
Cc1cccc(NC(=O)CSc2nc3nc4c(cc3c(=O)n2-c2ccccc2)CCCC4)c1	-4	31	21	0	2	38	.	.
O=C(Nc1cc(C(F)(F)F)ccc1N1CCOCC1)c1ccccc1	.	-2	-3	14	5	0	.	.
O=C(Nc1ncc(Cc2ccc(SC(F)F)cc2)s1)c1ccc(OC(F)F)cc1	75*	-4	0	62*	16	-6	64*	96*
N#CCCN(Cc1ccccc1)C(=O)Nc1ccccc1	.	.	0	14	.	-5	.	.
CN(c1ccc(OCC(=O)Nc2ccccc2C(=O)O)cc1)S(=O)(=O)c1ccc(Cl)cc1	49	.	.	90*	-1	.	40*	39*
O=[N+]([O-])c1ccc(S(=O)(=O)N2CCN(Cc3ccco3)CC2)cc1	-5	.	-1	12	2	11	.	.
Cc1ccc(N/C(N)=N/c2nc(CSc3nnc(C)s3)cc(=O)[nH]2)c(C)c1	5	4	-6	60*	21	-18	56*	68*
Cc1ccc(NC(=O)c2nc[nH]c2C(=O)NCCN(CCNC(=O)c2[nH]cnc2C(=O)Nc2ccc(C)cc2)CCNC(=O)c2[nH]cnc2C(=O)Nc2ccc(C)cc2)cc1	46	.	.	90*	-6	.	76*	38*
CCOc1cc(CNc2ccc(O)cc2)ccc1OCc1ccc(Cl)cc1Cl	16	42	23	22	32	11	.	.
Oc1cccc(NC(=S)N=Nc2c(O)[nH]c3ccc(Br)cc23)c1	30	.	89*	56*	7	17	46*	57*
NS(=O)(=O)c1ccc(CCN2C(=O)/C(=C\c3ccc(Cl)cc3)SC2=S)cc1	35	-4	15	95*	45	16	96*	46*
CCOc1ccc2nc3cc(NCc4ccc(OC)cc4)ccc3c(N)c2c1	121*	.	13	97*	28	53	85*	15

Bioassay records: PubChem BioAssay, several laboratories
